# Columns and labels:
# Staphylococcus aureus [1] = assay: Minimum inhibitory concentration against S13E strain of Staphylococcus aureus; type: functional
# Streptococcus pneumoniae [2] = assay: Minimum inhibitory concentration against park strain of Streptococcus pneumoniae
# [3] = Area under plasma concentration vs time curve observed in Rhesus monkeys after oral administration of single 30 mg/kg dose; type: ADME, organism-based, Macaca mulatta; set-up: dose 30 mg/kg, route oral; conditions: rhesus monkey
# How it was run: (§1)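 Rhesus monkeys, adult males, six animals per compound, each given drug orally and iv; fasted overnight. Single 30 mg/kg solution doses, by nasogastric tube (in water) or saphenous vein (in isotonic lactated Ringer). Plasma sampled at intervals, frozen at -70 °C, antibacterial activity by microbiological assay. AUC in μg min/mL; oral bioavailability from oral vs iv AUC.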
# [4] = Area under plasma concentration vs time curve observed in Rhesus monkeys after, iv administration of single 30 mg/kg dose; type: ADME, organism-based, Macaca mulatta; set-up: dose 30 mg/kg, route intravenous; conditions: rhesus monkey; how it was run: as §1
# [5] = Oral bioavailability in dog (female mongrel); type: ADME, organism-based, Canis lupus familiaris; conditions: in vivo
# How it was run: (§2)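 Six female mongrel dogs (14-23 kg) fasted overnight, bladder catheterized; single 15 mg/kg solution doses by stomach tube (in water, total 500 mL) or cephalic vein (saline or pH 6.0 NaCl/phosphate/acetate buffer). Plasma sampled at intervals; activity by disk-plate agar diffusion against E. coli MB 3804, standards in dog serum or buffer. AUC μg min/mL, mean ± SEM; BA from iv vs po AUC and urinary recovery.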
# Klebsiella aerogenes = assay: Minimum inhibitory concentration against EB17 strain of Enterobacter aerogenes; type: functional
# [6] = (§3) Minimum inhibitory concentration against res 76 strain of Haemophilus influenzae; type: functional
# [7] = (§4) Minimum inhibitory concentration against sens CL strain of Haemophilus influenzae; type: functional
# [8] = Minimum inhibitory concentration against N9 strain of Shigella sonnei; type: functional
# [9] = Oral bioavailability in Rhesus monkey; type: ADME, organism-based, Macaca mulatta; conditions: in vivo; how it was run: as §1
# Streptococcus pneumoniae [10] = assay: Minimum inhibitory concentration against Park strain of Streptococcus pneumoniae
# [11] = Dose in urine (24-h urine excretion) in female mongrel dogs after iv administration of single 15 mg/kg dose; type: ADME, organism-based, Canis lupus familiaris; set-up: dose 15 mg/kg, route intravenous; conditions: dog
# How it was run: (§5)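 Female mongrel dogs (n=6), bladder catheter; urine collected at intervals after single 15 mg/kg iv or oral solution dose, frozen; antibiotic activity by disk-plate agar diffusion against E. coli MB 3804 with standards in pH 6.0 buffer; percent of dose recovered in urine.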
# Klebsiella pneumoniae = assay: Minimum inhibitory concentration against X68 strain of Klebsiella pneumoniae; type: functional
# [12] = Dose in urine (24-h urine excretion) in female mongrel dogs after oral administration of single 15 mg/kg dose; type: ADME, organism-based, Canis lupus familiaris; set-up: dose 15 mg/kg, route oral; conditions: dog; how it was run: as §5
# Escherichia coli = assay: Minimum inhibitory concentration against EC14 strain Escherichia coli; type: functional
# Canis familiaris [13] = assay: Area under plasma concentration vs time curve observed in female mongrel dogs after, iv administration of single 15 mg/kg dose; type: ADME, organism-based, Canis lupus familiaris; set-up: dose 15 mg/kg, route intravenous; conditions: dog, in vivo; how it was run: as §2
# Salmonella = assay: Minimum inhibitory concentration against X514 strain of Salmonella; type: functional
# [14] = Oral bioavailability in mouse; type: ADME, organism-based; conditions: in vivo
# How it was run: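 Male Cox mice given water and liquid diet overnight; 20 mg/kg in saline (2 mg/mL) sc or orally; urine from collection cages plus bladder contents over 2 h; activity by agar well assay with Bacillus subtilis ATCC 6633. Bioavailability from percent dose excreted in urine after oral vs parenteral dosing.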
# Staphylococcus aureus [15] = assay: Minimum inhibitory concentration against V41 strain of Staphylococcus aureus; type: functional
# Streptococcus pyogenes [16] = assay: Minimum inhibitory concentration against Streptococcus pyogenes C203; type: functional
# [17] = tested on: Staphylococcus epidermidis; assay: Minimum inhibitory concentration against 222 strain of Staphylococcus epidermidis; type: functional
# Staphylococcus aureus [18] = assay: Minimum inhibitory concentration against X1.1 strain of Staphylococcus aureus; type: functional
# Streptococcus pyogenes [19] = assay: Minimum inhibitory concentration against C203 strain of Streptococcus pyogenes
# Canis familiaris [20] = assay: Area under plasma concentration vs time curve observed in female mongrel dogs after, oral administration of single 15 mg/kg dose; type: ADME, organism-based, Canis lupus familiaris; set-up: dose 15 mg/kg, route oral; conditions: dog, in vivo; how it was run: as §2
# [21] = tested on: Staphylococcus epidermidis; assay: Minimum inhibitory concentration against Epil strain of Staphylococcus epidermidis; type: functional
# Staphylococcus aureus [22] = assay: Minimum inhibitory concentration against 3055 strain of Staphylococcus aureus
# Haemophilus influenzae [23] = assay: as §3; type: functional
# Haemophilus influenzae [24] = assay: as §4; type: functional
SMILES,MIC (Staphylococcus aureus [1]) [µg/mL],MIC (Streptococcus pneumoniae [2]) [µg/mL],AUC [3] [ng·h/mL],AUC [4] [ng·h/mL],MIC (Klebsiella aerogenes) [µg/mL],MIC [6] [µg/mL],MIC [7] [µg/mL],MIC [8] [µg/mL],MIC (Streptococcus pneumoniae [10]) [µg/mL],MIC (Klebsiella pneumoniae) [µg/mL],MIC (Escherichia coli) [µg/mL],MIC (Salmonella) [µg/mL],bioavailability [14] [%],MIC (Staphylococcus aureus [15]) [µg/mL],MIC (Streptococcus pyogenes [16]) [µg/mL],MIC [17] [µg/mL],MIC (Staphylococcus aureus [18]) [µg/mL],MIC (Streptococcus pyogenes [19]) [µg/mL],MIC [21] [µg/mL],MIC (Staphylococcus aureus [22]) [µg/mL],further results
O=C(Cc1ccccc1)N[C@@H]1C(=O)N2C(C(=O)O)=C(Cl)CS[C@H]12,32,0.25,8830,58300,> 128,1,1,64,0.125,4,8,4,37,16,0.125,1,0.5,0.125,2,0.5,bioavailability [5]: 17%; bioavailability [9]: 15.1%; dose excreted [11]: 67%; dose excreted [12]: 15%; AUC (Canis familiaris [13]): 97300 ng·h/mL; AUC (Canis familiaris [20]): 16200 ng·h/mL
O=C(COc1ccccc1)N[C@@H]1C(=O)N2C(C(=O)O)=CCS[C@H]12,16,0.25,,,> 128,8,32,> 128,1,> 128,32,> 128,22,16,0.5,0.5,0.5,0.25,2,0.5,
CC1=C(C(=O)O)N2C(=O)[C@@H](NC(=O)COc3ccccc3)[C@H]2SC1,> 128,,,,> 128,,,> 128,2,> 128,> 128,> 128,37,32,2,4,2,,16,,MIC (Haemophilus influenzae [23]): 8 µg/mL; MIC (Haemophilus influenzae [24]): 16 µg/mL
O=C(Cc1csc2ccc(Cl)cc12)N[C@@H]1C(=O)N2C(C(=O)O)=C(Cl)CS[C@H]12,2,0.02,,,128,0.25,1,128,0.015,128,64,128,,2,0.015,0.125,0.03,0.03,0.5,0.06,
O=C(Cc1cccs1)N[C@@H]1C(=O)N2C(C(=O)O)=C(Cl)CS[C@H]12,16,0.25,5670,43200,64,1,1,32,0.125,2,4,2,44,16,0.125,1,0.5,0.125,2,0.5,bioavailability [5]: 21%; bioavailability [9]: 13.1%; dose excreted [11]: 75%; dose excreted [12]: 17%; AUC (Canis familiaris [13]): 75300 ng·h/mL; AUC (Canis familiaris [20]): 15500 ng·h/mL

# From ChEMBL document CHEMBL1123985, “Oral absorption of cephalosporin antibiotics. 1. Synthesis, biological properties, and oral bioavailability of 7-(arylacetamido)-3-chloro cephalosporins in animals” (J Med Chem, 1988)
